Results published in ChEMBL document CHEMBL1138738, “Synthesis, in vitro pharmacology, structure-activity relationships, and pharmacokinetics of 3-alkoxy-2-amino-6-fluorobicyclo[3.1.0]hexane-2,6-dicarboxylic acid derivatives as potent and selective group II metabotropic glutamate receptor antagonists” (J Med Chem, 2004).
One block for each compound: values may come before it.

Legend:
[1] = molecular target: T1, Metabotropic glutamate receptor 2 (Rattus norvegicus, UniProt P31421); test: Binding affinity towards metabotropic glutamate receptor 2 of rat expressed in CHO cells was determined by using [3H]MGS-0008; format: cell-based
[2] = Half-life in rat upon oral dose of 30 mg/kg; format: ADME, organism-based; set-up: dose 30 mg/kg, route oral; conditions: in vivo
How it was run: (§1)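 Fasted rats were dosed orally at 3, 10 or 30 mg/kg. Plasma concentration-time profiles were measured by LC/ESI-MS/MS. Cmax, Tmax, elimination half-life and AUCinf were derived per dose group and reported as mean ± deviation.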

[3] = molecular target: T2, Metabotropic glutamate receptor 1 (Rattus norvegicus, UniProt P23385); test: Effective concentration for agonistic activity towards metabotropic glutamate receptor 1 of rat expressed in CHO cells; format: functional, cell-based
[4] = molecular target: T1, Metabotropic glutamate receptor 2; test: Effective concentration for agonistic activity towards metabotropic glutamate receptor 2 of rat expressed in CHO cells; format: functional, cell-based
[5] = molecular target: T3, Metabotropic glutamate receptor 3 (Rattus norvegicus, UniProt P31422); test: Effective concentration for agonistic activity towards metabotropic glutamate receptor 3 of rat expressed in CHO cells; format: functional, cell-based
[6] = molecular target: T4, Metabotropic glutamate receptor 5 (Rattus norvegicus, UniProt P31424); test: Effective concentration for agonistic activity towards metabotropic glutamate receptor 5 of rat expressed in CHO cells; format: functional, cell-based
[7] = molecular target: T5, Metabotropic glutamate receptor 6 (Rattus norvegicus, UniProt P35349); test: Effective concentration for agonistic activity towards metabotropic glutamate receptor 6 of rat expressed in CHO cells; format: functional, cell-based
[8] = molecular target: T2, Metabotropic glutamate receptor 1; test: Concentration required to inhibit metabotropic glutamate receptor 1 activity of rat expressed in CHO cells; format: cell-based
[9] = molecular target: T3, Metabotropic glutamate receptor 3; test: Concentration required to inhibit metabotropic glutamate receptor 3 activity of rat expressed in CHO cells; format: cell-based
[10] = molecular target: Metabotropic glutamate receptor 4 (Rattus norvegicus, UniProt P31423); test: Concentration required to inhibit metabotropic glutamate receptor 4 activity of rat expressed in CHO cells; format: cell-based
[11] = molecular target: T4, Metabotropic glutamate receptor 5; test: Concentration required to inhibit metabotropic glutamate receptor 5 activity of rat expressed in CHO cells; format: cell-based
[12] = molecular target: T5, Metabotropic glutamate receptor 6; test: Concentration required to inhibit metabotropic glutamate receptor 6 activity of rat expressed in CHO cells; format: cell-based
[13] = Concentration of compound in brain of rat after 1 hr of oral dose 10 mg/kg; format: ADME, organism-based; set-up: dose 10 mg/kg, route oral
How it was run: (§2)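 Rats given a single peroral dose of 10 mg/kg. Plasma and cerebrum were sampled at 1, 3, 6 and 24 h. Concentrations were measured by LC/ESI-MS/MS using an internal standard. Detection limits were 1 ng/mL in plasma and 1.5 ng/g in brain. Tmax, Cmax, terminal half-life (lambda z) and predicted AUCinf were derived from the mean time-course levels.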

[14] = Concentration of compound in brain of rat after 3h of oral dose 10 mg/kg; format: ADME, organism-based; set-up: dose 10 mg/kg, route oral; how it was run: as §2
[15] = Concentration of compound in brain of rat after 6 hr of oral dose 10 mg/kg; format: ADME, organism-based; set-up: dose 10 mg/kg, route oral; how it was run: as §2
[16] = Peak plasma concentration in rats upon oral dose of 3 mg/kg; format: ADME, organism-based; set-up: dose 3 mg/kg, route oral; conditions: rat; how it was run: as §1
[17] = Peak plasma concentration in rats upon oral dose of 10 mg/kg; format: ADME, organism-based; set-up: dose 10 mg/kg, route oral; conditions: rat; how it was run: as §1
[18] = Peak plasma concentration in rats upon oral dose of 30 mg/kg; format: ADME, organism-based; set-up: dose 30 mg/kg, route oral; conditions: rat; how it was run: as §1
[19] = Peak plasma concentration in rat brain upon oral dose of 10 mg/kg; format: ADME, organism-based; set-up: dose 10 mg/kg, route oral; how it was run: as §2
[20] = Peak plasma concentration in rat plasma upon oral dose of 10 mg/kg; format: ADME, organism-based; set-up: dose 10 mg/kg, route oral; how it was run: as §2
[21] = Half-life in rat brain upon oral dose of 10 mg/kg; format: ADME, organism-based; set-up: dose 10 mg/kg, route oral; how it was run: as §2
[22] = Half-life in rat plasma upon oral dose of 10 mg/kg; format: ADME, organism-based; set-up: dose 10 mg/kg, route oral; how it was run: as §2
[23] = Concentration of compound in brain of rat after 24 hr of oral dose 10 mg/kg; format: ADME, organism-based; set-up: dose 10 mg/kg, route oral; how it was run: as §2
[24] = Concentration of compound in plasma of rat after 1 hr of oral dose 10 mg/kg; format: ADME, organism-based; set-up: dose 10 mg/kg, route oral; how it was run: as §2
[25] = Concentration of compound in plasma of rat after 3h of oral dose 10 mg/kg; format: ADME, organism-based; set-up: dose 10 mg/kg, route oral; how it was run: as §2
[26] = Concentration of compound in plasma of rat after 6 hr of oral dose 10 mg/kg; format: ADME, organism-based; set-up: dose 10 mg/kg, route oral; how it was run: as §2
[27] = Concentration of compound in plasma of rat after 24 hr of oral dose 10 mg/kg; format: ADME, organism-based; set-up: dose 10 mg/kg, route oral; how it was run: as §2
[28] = molecular target: T3, Metabotropic glutamate receptor 3; test: Binding affinity towards metabotropic glutamate receptor 3 of rat expressed in CHO cells was determined by using [3H]MGS-0008; format: cell-based
[29] = Maximum time required to achieve peak plasma concentration upon oral dose of 3 mg/kg to rats; format: ADME, organism-based; set-up: dose 3 mg/kg, route oral; conditions: rat; how it was run: as §1
[30] = Maximum time required to achieve peak plasma concentration upon oral dose of 10 mg/kg to rats; format: ADME, organism-based; set-up: dose 10 mg/kg, route oral; conditions: rat; how it was run: as §1
[31] = Maximum time required to achieve peak plasma concentration upon oral dose of 30 mg/kg to rats; format: ADME, organism-based; set-up: dose 30 mg/kg, route oral; conditions: rat; how it was run: as §1
[32] = Maximum time required to achieve peak plasma concentration in rat brain upon oral dose of 10 mg/kg; format: ADME, organism-based; set-up: dose 10 mg/kg, route oral; how it was run: as §2
[33] = Maximum time required to achieve peak plasma concentration in rat plasma upon oral dose of 10 mg/kg; format: ADME, organism-based; set-up: dose 10 mg/kg, route oral; how it was run: as §2
[34] = Half-life in rat upon oral dose of 3 mg/kg; format: ADME, organism-based; set-up: dose 3 mg/kg, route oral; conditions: in vivo; how it was run: as §1
[35] = Half-life in rat upon oral dose of 10 mg/kg; format: ADME, organism-based; set-up: dose 10 mg/kg, route oral; conditions: in vivo; how it was run: as §1
[36] = molecular target: Metabotropic glutamate receptor 7 (Rattus norvegicus, UniProt P35400); test: Binding affinity towards metabotropic glutamate receptor 7 of rat expressed in CHO cells was determined by using [3H]LY341495

T3 sequence (P31422 whole entry): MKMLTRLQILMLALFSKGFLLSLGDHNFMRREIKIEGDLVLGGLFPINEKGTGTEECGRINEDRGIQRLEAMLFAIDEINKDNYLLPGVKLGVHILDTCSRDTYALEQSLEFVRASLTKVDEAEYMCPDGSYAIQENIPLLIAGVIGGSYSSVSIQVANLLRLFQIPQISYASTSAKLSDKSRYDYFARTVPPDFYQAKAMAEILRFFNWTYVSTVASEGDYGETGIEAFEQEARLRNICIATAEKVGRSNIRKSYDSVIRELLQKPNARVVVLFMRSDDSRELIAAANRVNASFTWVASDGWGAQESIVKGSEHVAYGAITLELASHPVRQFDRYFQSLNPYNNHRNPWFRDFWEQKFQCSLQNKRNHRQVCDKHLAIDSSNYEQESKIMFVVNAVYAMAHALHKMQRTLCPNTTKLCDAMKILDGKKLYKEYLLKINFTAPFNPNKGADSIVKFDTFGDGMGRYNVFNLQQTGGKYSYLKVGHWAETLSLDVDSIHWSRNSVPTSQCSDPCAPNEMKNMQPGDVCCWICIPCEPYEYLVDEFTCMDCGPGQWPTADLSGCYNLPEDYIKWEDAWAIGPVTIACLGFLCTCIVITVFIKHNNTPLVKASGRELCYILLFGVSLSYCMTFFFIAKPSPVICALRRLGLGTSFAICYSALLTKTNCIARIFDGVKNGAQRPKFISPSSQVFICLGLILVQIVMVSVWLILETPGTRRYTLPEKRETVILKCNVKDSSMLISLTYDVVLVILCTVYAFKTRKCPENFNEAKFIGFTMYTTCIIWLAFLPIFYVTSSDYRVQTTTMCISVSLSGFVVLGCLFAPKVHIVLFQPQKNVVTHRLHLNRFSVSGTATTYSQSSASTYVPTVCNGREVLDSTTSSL
T1 sequence (P31421 whole entry): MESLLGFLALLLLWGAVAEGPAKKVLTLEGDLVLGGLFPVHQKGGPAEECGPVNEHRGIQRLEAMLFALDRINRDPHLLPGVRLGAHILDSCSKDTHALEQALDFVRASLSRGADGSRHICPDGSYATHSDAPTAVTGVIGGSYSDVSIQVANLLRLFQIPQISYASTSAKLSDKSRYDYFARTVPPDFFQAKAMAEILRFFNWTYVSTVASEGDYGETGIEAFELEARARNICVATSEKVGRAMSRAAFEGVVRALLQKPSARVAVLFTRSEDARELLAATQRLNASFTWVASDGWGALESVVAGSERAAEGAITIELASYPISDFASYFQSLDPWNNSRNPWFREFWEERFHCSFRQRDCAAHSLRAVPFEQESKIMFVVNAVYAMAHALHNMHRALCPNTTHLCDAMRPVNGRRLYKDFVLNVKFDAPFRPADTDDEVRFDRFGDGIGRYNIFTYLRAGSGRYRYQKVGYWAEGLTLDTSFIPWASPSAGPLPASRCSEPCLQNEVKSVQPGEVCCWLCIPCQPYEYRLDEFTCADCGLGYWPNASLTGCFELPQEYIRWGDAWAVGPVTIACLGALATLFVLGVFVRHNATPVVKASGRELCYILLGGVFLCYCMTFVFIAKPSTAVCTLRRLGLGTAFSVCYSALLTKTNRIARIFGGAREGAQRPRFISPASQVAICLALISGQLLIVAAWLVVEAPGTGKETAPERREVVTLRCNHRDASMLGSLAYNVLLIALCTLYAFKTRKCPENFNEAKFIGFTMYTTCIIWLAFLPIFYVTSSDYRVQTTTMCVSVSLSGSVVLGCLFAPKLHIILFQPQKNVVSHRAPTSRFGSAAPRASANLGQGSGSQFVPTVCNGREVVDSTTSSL
T4 sequence (P31424 whole entry): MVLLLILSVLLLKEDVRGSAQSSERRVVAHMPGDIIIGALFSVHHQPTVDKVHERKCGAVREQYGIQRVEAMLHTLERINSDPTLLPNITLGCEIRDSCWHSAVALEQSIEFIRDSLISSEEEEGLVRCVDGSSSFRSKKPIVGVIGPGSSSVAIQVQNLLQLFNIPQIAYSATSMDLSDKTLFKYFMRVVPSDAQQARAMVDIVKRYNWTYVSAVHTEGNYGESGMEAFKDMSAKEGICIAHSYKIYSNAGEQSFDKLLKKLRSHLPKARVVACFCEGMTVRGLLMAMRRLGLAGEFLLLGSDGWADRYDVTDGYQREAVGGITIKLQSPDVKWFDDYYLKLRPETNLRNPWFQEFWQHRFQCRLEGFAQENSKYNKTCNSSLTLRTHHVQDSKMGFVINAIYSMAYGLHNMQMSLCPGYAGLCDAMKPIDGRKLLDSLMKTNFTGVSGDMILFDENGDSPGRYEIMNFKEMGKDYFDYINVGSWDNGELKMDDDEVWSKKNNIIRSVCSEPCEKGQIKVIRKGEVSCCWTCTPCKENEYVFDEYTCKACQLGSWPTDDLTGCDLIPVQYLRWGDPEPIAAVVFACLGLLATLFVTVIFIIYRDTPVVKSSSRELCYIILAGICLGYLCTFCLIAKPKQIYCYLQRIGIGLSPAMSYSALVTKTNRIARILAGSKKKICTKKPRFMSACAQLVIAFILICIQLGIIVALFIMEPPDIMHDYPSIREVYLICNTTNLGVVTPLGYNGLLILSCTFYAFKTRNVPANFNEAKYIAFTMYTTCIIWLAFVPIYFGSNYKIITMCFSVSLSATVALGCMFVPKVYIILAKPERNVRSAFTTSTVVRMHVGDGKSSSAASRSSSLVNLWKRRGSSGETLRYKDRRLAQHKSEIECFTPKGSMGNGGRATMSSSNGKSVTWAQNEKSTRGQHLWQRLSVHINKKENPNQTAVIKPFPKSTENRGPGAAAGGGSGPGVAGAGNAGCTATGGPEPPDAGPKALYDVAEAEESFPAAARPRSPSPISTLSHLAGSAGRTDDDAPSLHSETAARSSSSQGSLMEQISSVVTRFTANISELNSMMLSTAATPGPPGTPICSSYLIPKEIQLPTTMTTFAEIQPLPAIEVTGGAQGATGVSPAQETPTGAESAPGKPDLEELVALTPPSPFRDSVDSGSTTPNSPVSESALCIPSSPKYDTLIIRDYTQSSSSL
T2 sequence (P23385 whole entry): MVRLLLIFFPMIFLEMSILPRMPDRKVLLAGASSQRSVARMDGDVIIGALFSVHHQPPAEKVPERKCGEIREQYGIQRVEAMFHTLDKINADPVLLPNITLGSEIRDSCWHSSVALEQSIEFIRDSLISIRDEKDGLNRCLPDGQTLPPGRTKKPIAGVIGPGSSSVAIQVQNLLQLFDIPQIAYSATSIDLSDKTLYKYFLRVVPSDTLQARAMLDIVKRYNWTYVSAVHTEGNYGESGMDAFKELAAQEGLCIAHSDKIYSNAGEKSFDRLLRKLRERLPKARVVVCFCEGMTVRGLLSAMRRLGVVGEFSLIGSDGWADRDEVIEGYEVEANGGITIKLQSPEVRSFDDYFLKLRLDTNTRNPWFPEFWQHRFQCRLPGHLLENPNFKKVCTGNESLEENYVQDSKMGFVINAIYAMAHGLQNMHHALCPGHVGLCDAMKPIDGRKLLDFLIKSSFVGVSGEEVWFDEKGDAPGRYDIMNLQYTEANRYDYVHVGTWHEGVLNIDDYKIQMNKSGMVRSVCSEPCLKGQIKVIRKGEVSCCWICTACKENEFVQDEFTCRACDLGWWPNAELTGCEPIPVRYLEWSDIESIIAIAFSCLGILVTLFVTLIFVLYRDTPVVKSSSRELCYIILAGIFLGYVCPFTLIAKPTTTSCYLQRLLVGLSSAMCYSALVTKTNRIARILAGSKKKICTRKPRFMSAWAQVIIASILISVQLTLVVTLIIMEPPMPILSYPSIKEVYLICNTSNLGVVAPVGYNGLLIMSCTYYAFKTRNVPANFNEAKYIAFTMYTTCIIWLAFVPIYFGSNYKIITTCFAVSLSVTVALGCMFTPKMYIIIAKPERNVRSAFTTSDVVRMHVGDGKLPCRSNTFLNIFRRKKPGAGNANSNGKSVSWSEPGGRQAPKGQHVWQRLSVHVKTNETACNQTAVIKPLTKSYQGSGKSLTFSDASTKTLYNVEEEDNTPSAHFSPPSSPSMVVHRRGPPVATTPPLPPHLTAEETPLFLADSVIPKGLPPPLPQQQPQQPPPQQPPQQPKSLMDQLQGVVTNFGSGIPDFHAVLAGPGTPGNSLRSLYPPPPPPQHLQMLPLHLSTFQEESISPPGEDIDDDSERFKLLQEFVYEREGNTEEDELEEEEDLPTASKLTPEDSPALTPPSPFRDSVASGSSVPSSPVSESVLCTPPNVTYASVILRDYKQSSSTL
T5 sequence (P35349 whole entry): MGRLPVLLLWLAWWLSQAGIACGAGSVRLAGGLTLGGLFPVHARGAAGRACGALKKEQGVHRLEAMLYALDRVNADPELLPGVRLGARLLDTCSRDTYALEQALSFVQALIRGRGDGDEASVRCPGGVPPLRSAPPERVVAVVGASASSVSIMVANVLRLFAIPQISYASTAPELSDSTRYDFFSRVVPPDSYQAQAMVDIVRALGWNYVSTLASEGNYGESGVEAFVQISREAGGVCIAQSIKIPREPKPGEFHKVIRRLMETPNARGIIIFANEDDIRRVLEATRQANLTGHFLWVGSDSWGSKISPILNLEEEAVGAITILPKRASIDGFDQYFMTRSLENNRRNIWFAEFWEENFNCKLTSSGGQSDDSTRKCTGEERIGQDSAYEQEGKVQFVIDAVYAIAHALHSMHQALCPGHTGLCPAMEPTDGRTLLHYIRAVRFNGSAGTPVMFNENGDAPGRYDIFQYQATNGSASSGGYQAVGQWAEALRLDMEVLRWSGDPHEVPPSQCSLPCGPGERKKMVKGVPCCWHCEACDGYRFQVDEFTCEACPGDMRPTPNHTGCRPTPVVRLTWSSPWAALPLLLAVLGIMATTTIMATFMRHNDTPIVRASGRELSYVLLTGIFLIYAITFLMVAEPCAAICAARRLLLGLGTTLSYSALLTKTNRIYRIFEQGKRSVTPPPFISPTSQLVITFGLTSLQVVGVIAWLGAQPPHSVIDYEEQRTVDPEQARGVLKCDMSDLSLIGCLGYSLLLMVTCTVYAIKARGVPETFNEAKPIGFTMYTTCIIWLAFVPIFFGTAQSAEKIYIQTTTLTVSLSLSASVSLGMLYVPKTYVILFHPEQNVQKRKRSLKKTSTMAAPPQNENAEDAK

SMILES: COc1cccc(CO[C@@H]2C[C@@H]3[C@H]([C@]2(N)C(=O)O)[C@@]3(F)C(=O)O)c1
Ki [1]: 5.92 nM

SMILES: N[C@]1(C(=O)O)[C@H]2[C@@H](C[C@H]1OCc1c(F)cccc1F)[C@]2(F)C(=O)O
Ki [1]: 7.02 nM

SMILES: N[C@]1(C(=O)O)[C@H]2[C@@H](C[C@H]1OCc1cccc(C(=O)O)c1)[C@]2(F)C(=O)O
Ki [1]: 1.06 nM

Other lines, results leading:

Ki [1]: > 10000 nM
SMILES: N[C@]1(C(=O)O)[C@@H](OCc2ccc(Cl)c(Cl)c2)C[C@H]2[C@@H]1[C@]2(F)C(=O)O

Ki [1]: 3.05 nM
SMILES: CCC[C@H](O[C@@H]1C[C@@H]2[C@H]([C@]1(N)C(=O)O)[C@@]2(F)C(=O)O)c1ccc(Cl)c(Cl)c1

half-life [2]: 2.77 h
EC50 [3]: > 100000 nM
EC50 [4]: > 100000 nM
EC50 [5]: > 100000 nM
EC50 [6]: > 100000 nM
EC50 [7]: > 100000 nM
IC50 [8]: 93300 nM
IC50 [9]: 24 nM
IC50 [10]: 1740 nM
IC50 [11]: 117000 nM
IC50 [12]: 2060 nM
concentration at 1 h [13]: 3.88 ng/mL
concentration at 3 h [14]: 8.02 ng/mL
concentration at 6 h [15]: 13.2 ng/mL
Cmax [16]: 214 ng/mL
Cmax [17]: 932 ng/mL
Cmax [18]: 2960 ng/mL
Cmax [19]: 13.2 ng/mL
Cmax [20]: 492 ng/mL
half-life [21]: 10.9 h
half-life [22]: 2.3 h
concentration at 24 h [23]: 4.22 ng/mL
concentration at 1 h [24]: 364 ng/mL
concentration at 3 h [25]: 429 ng/mL
concentration at 6 h [26]: 492 ng/mL
concentration at 24 h [27]: 2.1 ng/mL
Ki [1]: 2.38 nM
Ki [28]: 4.46 nM
Tmax [29]: 2 h
Tmax [30]: 2.7 h
Tmax [31]: 3.3 h
Tmax [32]: 6 h
Tmax [33]: 6 h
half-life [34]: 2.15 h
half-life [35]: 2.76 h
Ki [36]: 664 nM
SMILES: N[C@]1(C(=O)O)[C@H]2[C@@H](C[C@H]1OCc1ccc(Cl)c(Cl)c1)[C@]2(F)C(=O)O

Ki [1]: 3.12 nM
SMILES: CC[C@H](O[C@@H]1C[C@@H]2[C@H]([C@]1(N)C(=O)O)[C@@]2(F)C(=O)O)c1ccc(Cl)c(Cl)c1
